Data on 98 compounds can be found in ChEMBL document CHEMBL4513216, “Probing the Open Global Health Chemical Diversity Library for Multistage-Active Starting Points for Next-Generation Antimalarials” (ACS Infect Dis, 2020).

Molecules are shown by their SMILES.

This series in a line: Toxicity liver stage against HepG2, at 10uM. Type of series: cell-based. Further details: test concentration 10 uM, cell line HepG2-A16-CD81EGFP. As to conditions: human, HepG2-A16-CD81EGFP cells; read-out: INHIBITION
Put shortly:
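Uninfected HepG2-A16-CD81EGFP cells, 3 × 10^3 per well, 1536-well, plated on prespotted compound at 10 μM final, parasite-free screening media added to match infected plates; puromycin 10 μM positive, DMSO 0.5% negative; run in parallel with 48 h PbLuc assay at 37 °C, 5% CO2; viability by CellTiter-Glo luminescence, normalized to controls.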
As for `CCN(CC)CCNCC1CCOC(C)(C)C1` (stereo not drawn), the cytotoxicity at 10 µM is -6.87%.

Take `CC(C)(C)OCC1CN(CC2CC2)S(=O)(=O)c2cnccc2O1` (stereo not drawn): the cytotoxicity at 10 µM is -1.16%.

In the case of `COCCNC(=O)Cn1ccc2ccc(F)cc21`, the cytotoxicity at 10 µM is 2.14%.

For `CC(=O)Nc1ccc(OCc2noc(C(=O)N3CCCCC3)n2)cc1`, the cytotoxicity at 10 µM is -3.68%.

Regarding `O=C(CCc1nc2cccnc2[nH]1)Nc1ccc2c(c1)OCC(=O)N2`, the cytotoxicity at 10 µM came out at 6.78%.

Take `COc1ccccc1OCC(=O)NCC(O)(c1cccs1)C1CC1` (stereo not drawn): the cytotoxicity at 10 µM is -5%.

Turning to `COC1CCN(C(=O)CCn2ccc(=O)[nH]c2=O)CC1`, the cytotoxicity at 10 µM was -4.73%.

On to `COc1cc(N2C[C@H]3CN(CCN4CCCC4)C(=O)[C@H]3C2)ncn1`, for which the cytotoxicity at 10 µM was 12.7%.

Regarding `Cn1cc(CN2C[C@@H]3COC[C@]3(C(=O)N3CCCO3)C2)cn1`, the cytotoxicity at 10 µM was found to be 12.1%.

With `CCOC1CC2(CCN(CCO)CC2)c2ccc(C)cc21` (stereo not drawn), the cytotoxicity at 10 µM stood at 9.01%.

For the compound `O=C(C1CN(Cc2ccoc2)CC12CCOCC2)N1CCCC1` (stereo not drawn), the cytotoxicity at 10 µM stood at 11.2%.

In the case of `Cc1cnc(N2CCC3(CC2)CC3C(=O)NCC2CC2)nc1` (stereo not drawn), the cytotoxicity at 10 µM is 6.34%.

On to `O=S(=O)(C1CC1)N1CCOCC2(CN(c3ncccn3)CCO2)C1` (stereo not drawn), for which the cytotoxicity at 10 µM was determined as 6.37%.

As to `O=S(=O)(NC1=NCN(CCc2cccs2)CN1)c1ccc(Cl)cc1`, the cytotoxicity at 10 µM was -2.03%.

Take `O=C(CSC1CCc2ccccc2NC1=O)NCCO` (stereo not drawn): the cytotoxicity at 10 µM is 5.52%.

With `O=C(NCc1cnc2n1CCN(CC1CC1)CC2)C1CCC1`, the cytotoxicity at 10 µM was -12.9%.

Consider `COCCN1CCC2(CCN(Cc3nccs3)CC2)C1=O`, for which the cytotoxicity at 10 µM was -4.36%.

Turning to `CC(C)NC(=O)c1nn(C)c(NC(=O)Cc2ccccc2)c1F`, the cytotoxicity at 10 µM is -1.73%.

`Cc1nccn1[C@@H]1CC[C@@H](N(C)S(=O)(=O)c2cccc(F)c2)[C@H]1O`: the cytotoxicity at 10 µM was -2.4%.

Turning to `Cc1cnc(C(=O)N(C)[C@@H]2CCC[C@@H](Oc3ccccc3)[C@@H]2O)cn1`, the cytotoxicity at 10 µM was -15.3%.

In the case of `CNC(=O)c1ccc(C2CCCN(C(=O)c3c(C)noc3C)C2)nc1` (stereo not drawn), the cytotoxicity at 10 µM was -9.88%.

Consider `O=C(N1CCCCC1)N1CCCC(c2ncncc2-c2ccncc2)C1` (stereo not drawn), for which the cytotoxicity at 10 µM was -32.1%.

For the compound `CCCC(=O)N1CCC(c2nc(O)c3c(n2)CCN(C2CCCC2)C3)C1` (stereo not drawn), the cytotoxicity at 10 µM was found to be 9.34%.

`O=C(c1cnccn1)N1CCC(Cc2cnc3[nH]ccc3c2)CC1`: the cytotoxicity at 10 µM was -18.6%.

On to `CN1CCN(C2CCN(CC(O)c3ccccc3F)CC2)C1=O` (stereo not drawn), for which the cytotoxicity at 10 µM was -0.275%.

For the compound `CC(c1nc(C2CC2)no1)N1CCc2c(ncn2C2CC2)C1` (stereo not drawn), the cytotoxicity at 10 µM is -2.52%.

For the compound `COCCCN(Cc1ccncc1)C(=O)C1COc2ccccc2C1` (stereo not drawn), the cytotoxicity at 10 µM came to 11.5%.

Consider `CC(C)CN1CCC(NC(=O)NCCC(=O)NCc2ccccc2)CC1`, for which the cytotoxicity at 10 µM was determined as 1.64%.

In the case of `NC(=O)C1CCN(C(=O)NCc2ccccc2Cn2ccnc2)CC1`, the cytotoxicity at 10 µM is -0.302%.

With `CC(C)CN(Cc1nnc(-c2ccco2)o1)CC(C)C`, the cytotoxicity at 10 µM was found to be 0.0773%.

Consider `Cc1cc(CN2CCN(C(C)c3nc(C(C)C)no3)CC2)no1` (stereo not drawn), for which the cytotoxicity at 10 µM was determined as 3.29%.

With `CC(=O)N1CCN(CCNS(=O)(=O)c2cc(F)ccc2C)CC1`, the cytotoxicity at 10 µM stood at 5.42%.

In the case of `CC(C)c1nnc2n1CC(CNCc1ccc3c(c1)OCCO3)CC2` (stereo not drawn), the cytotoxicity at 10 µM was -5.92%.

Consider `CSc1ccc(NCc2csc(CS(C)(=O)=O)n2)cc1F`, for which the cytotoxicity at 10 µM was -9.99%.

Take `Cn1nnc2cc(C(=O)NS(=O)(=O)c3ccc(F)cc3)ccc21`: the cytotoxicity at 10 µM came out at 5.46%.

`O=C(c1ccc(N2CCCC2)nc1)N1CCCC(c2nccs2)C1` (stereo not drawn): the cytotoxicity at 10 µM is 15.4%.

Consider `COCCNC(C)c1ccc(-c2cccnc2)cc1` (stereo not drawn), for which the cytotoxicity at 10 µM is 2.7%.

Take `COCCN1CCN(CC(O)c2ccc(C(F)(F)F)cc2)CC1` (stereo not drawn): the cytotoxicity at 10 µM was -10.7%.

With `COc1ccccc1N1CCC(CNS(=O)(=O)c2c(C)nn(C)c2C)C1` (stereo not drawn), the cytotoxicity at 10 µM is -21.8%.

Take `CC(=O)NCCC(=O)NC1(c2ccc(Cl)c(Cl)c2)CC1`: the cytotoxicity at 10 µM was 7.49%.

As for `CSC(C)(C)CNC(=O)NCc1cccc(-n2ccnc2)c1`, the cytotoxicity at 10 µM amounted to 32.9%.

Regarding `CC(=O)Nc1ccc(F)c(S(=O)(=O)NC(C)(C)C)c1`, the cytotoxicity at 10 µM was determined as 1.15%.

For the compound `N#Cc1ccc(CNC(=O)NCCC(=O)NC2CCCC2)c(F)c1`, the cytotoxicity at 10 µM was 3.79%.

Regarding `Cc1nn(CCO)c(C)c1CN1CCN(C2CCCCC2)C(=O)C1`, the cytotoxicity at 10 µM amounted to 0.541%.

Consider `O=C(O)[C@H]1C[C@@H](C(=O)NCc2ccncc2)CN(Cc2ccccc2)C1`, for which the cytotoxicity at 10 µM is -138%.

Take `Cc1cnc(C(=O)N2CC(=O)N(c3ccccc3Cl)CC2C)cn1` (stereo not drawn): the cytotoxicity at 10 µM was -8.23%.

For the compound `CN1CCCC(CCC(=O)NCCCn2ncc3ccccc32)C1` (stereo not drawn), the cytotoxicity at 10 µM was 2.39%.

For the compound `Cc1cc2ccccc2n1CCC(=O)N1CCCC1Cn1cccn1` (stereo not drawn), the cytotoxicity at 10 µM was determined as 2.15%.

Consider `COc1cc(NC(=O)NCc2ccccn2)cc(OC)c1`, for which the cytotoxicity at 10 µM was -4.13%.

For `CCc1cccc(OCCCN(C)C(=O)CN2CCNC2=O)c1`, the cytotoxicity at 10 µM was -2.48%.

As to `CC(C)n1ccnc1C1CCN(C(=O)C2COc3ccccc3O2)CC1` (stereo not drawn), the cytotoxicity at 10 µM was -8.28%.

As for `COc1ccc2c(c1)OCC(CNC(=O)c1ccc(=O)n(C)c1)C2` (stereo not drawn), the cytotoxicity at 10 µM is -11.2%.

Consider `COCCN1CCCC1c1nccnc1Nc1nc(C)cs1` (stereo not drawn), for which the cytotoxicity at 10 µM was determined as 6.02%.

In the case of `Cc1cnn(CC2CN(Cc3cccc(C(N)=O)c3)CCO2)c1` (stereo not drawn), the cytotoxicity at 10 µM is -1.52%.

`O=C(c1ccc2nncn2c1)N1CCCC(n2ccnc2)C1` (stereo not drawn): the cytotoxicity at 10 µM is -1.14%.

With `CC(C)Cn1nnnc1SC(C(=O)NCc1cccnc1)C(C)C` (stereo not drawn), the cytotoxicity at 10 µM is -4.05%.

For `CN(Cc1ccccn1)C1CCCN(Cc2noc(C3CC3)n2)C1` (stereo not drawn), the cytotoxicity at 10 µM turned out to be 1.82%.

As for `Cc1nnc(CN2CCCC2c2c(C)nn(C)c2Cl)o1` (stereo not drawn), the cytotoxicity at 10 µM is 0.174%.

On to `c1ccc(-n2ccc(CNCC3CCCN3c3cccnn3)n2)cc1` (stereo not drawn), for which the cytotoxicity at 10 µM was -10.2%.

Turning to `Cc1nn(C)c(N2CCOCC2)c1CNC(C)c1cccs1` (stereo not drawn), the cytotoxicity at 10 µM was -1.47%.

On to `CCOc1cc(C(=O)N2CCCC(c3noc(CC)n3)C2)ccn1` (stereo not drawn), for which the cytotoxicity at 10 µM is -3.65%.

Consider `O=C(NCCn1nc2ccccn2c1=O)c1scnc1Cl`, for which the cytotoxicity at 10 µM was -13.9%.

`CCC1c2ccsc2CCN1C(=O)NCc1cccnc1N(C)C` (stereo not drawn): the cytotoxicity at 10 µM was -17.4%.

Regarding `Cc1ncsc1C(=O)N1CCCC(n2cncn2)C1` (stereo not drawn), the cytotoxicity at 10 µM was 0.364%.

As to `Cc1cc(C)n(C2CCCN(C(=O)CCCc3ccccn3)C2)n1` (stereo not drawn), the cytotoxicity at 10 µM was -16.3%.

As for `COc1ccc(OC)c(C(=O)N(C)Cc2ncc(C)c(OC)c2C)c1`, the cytotoxicity at 10 µM is -4.3%.

With `CC(C)c1nc(C2CCCN2Cc2ccno2)no1` (stereo not drawn), the cytotoxicity at 10 µM was -6.85%.

`O=C(C1CCCC1)N1CCN(Cc2nc(-c3ccco3)no2)CC1`: the cytotoxicity at 10 µM was -7.84%.

For the compound `Cc1ccc(C(CNC(=O)NCc2cc[nH]n2)N2CCOCC2)o1` (stereo not drawn), the cytotoxicity at 10 µM is -8.78%.

Take `CCC1CN(CC(=O)Nc2sccc2C#N)CCO1` (stereo not drawn): the cytotoxicity at 10 µM is -9.29%.

With `CCn1cnnc1C1CCN(C(=O)c2cnc(C3CC3)s2)CC1`, the cytotoxicity at 10 µM is -7.59%.

On to `Cn1c(C2CC2)nc2c1CCN(CC(=O)Nc1nncs1)C2`, for which the cytotoxicity at 10 µM was -6.44%.

As to `O=C(NCc1cc[nH]n1)NCC(O)COc1cccc(F)c1` (stereo not drawn), the cytotoxicity at 10 µM came out at 10.3%.

Take `O=C(NCc1ccccc1-n1cccn1)N1CCN2CCCCC2C1` (stereo not drawn): the cytotoxicity at 10 µM was -1.2%.

Regarding `O=S(=O)(NCc1ccccc1Cn1cncn1)C1CCCC1`, the cytotoxicity at 10 µM came out at 0.674%.

With `Cc1nc(C)n(C2CCCN(C(=O)c3cc(C(N)=O)cs3)C2)n1` (stereo not drawn), the cytotoxicity at 10 µM was -6.86%.

On to `COc1ccc(CNCC(C)Oc2ccccn2)cc1Cl` (stereo not drawn), for which the cytotoxicity at 10 µM came out at 7.36%.

`CN1CCO[C@@H]2CN(S(=O)(=O)c3ccc(F)cc3)CC[C@@H]2C1`: the cytotoxicity at 10 µM came out at 2.56%.

In the case of `CN1CC(=O)N(c2ccccc2)CC12CCN(C(=O)c1cccs1)C2` (stereo not drawn), the cytotoxicity at 10 µM was -79.3%.

For `Cn1cc(C[C@H]2[C@H](N3CCOCC3)CCN2C(=O)c2ccco2)cn1`, the cytotoxicity at 10 µM was 2.44%.

Turning to `Cn1cc(CN2CC[C@H](O)[C@@H]2Cc2ccccc2)cn1`, the cytotoxicity at 10 µM is -73%.

Consider `CN(C)[C@@H]1CN(Cc2cnn(C)c2)[C@@H]2COC[C@H]12`, for which the cytotoxicity at 10 µM was determined as 7.37%.

Turning to `NCCNS(=O)(=O)Cc1ccc(Br)cc1`, the cytotoxicity at 10 µM came to 19.4%.

For `COCCN1CCCc2sc(C(=O)Nc3ccc(C)nc3)nc21`, the cytotoxicity at 10 µM worked out at 5.92%.

As to `Cc1noc(C)c1CN1CC[C@H]2OCC[C@@]2(C(=O)NC2CCCC2)C1`, the cytotoxicity at 10 µM was -75.7%.

For `O=C(C1=CCCC1)N1CC[C@]2(C[C@H](OCc3cccnc3)CO2)C1`, the cytotoxicity at 10 µM was 11.7%.

Turning to `Cc1ccoc1C(=O)N1CCn2nnc(COc3cccnc3)c2C1`, the cytotoxicity at 10 µM was -82.5%.

With `c1cc(CN2CCCC23CCCN(Cc2ccoc2)C3)ccn1` (stereo not drawn), the cytotoxicity at 10 µM is 2.25%.

Regarding `Cc1csc2nc3n(c(=O)c12)CCN(Cc1c[nH]cn1)CC3`, the cytotoxicity at 10 µM was -18.8%.

On to `CN1C(=O)CCCC12CCCN(Cc1nccs1)C2` (stereo not drawn), for which the cytotoxicity at 10 µM is 11.4%.

As for `Cn1cc(CN2CCOCC3(C2)CN(c2ccccc2)C(=O)CO3)cn1` (stereo not drawn), the cytotoxicity at 10 µM amounted to 0.436%.

As to `C[C@H](N)Cn1nc(-c2cccs2)oc1=O`, the cytotoxicity at 10 µM is -1.94%.

As to `CC(C)n1ccc(-c2cc(C(=O)N3CCN(C)CC3)c3ccccn23)n1`, the cytotoxicity at 10 µM was 9.49%.

Take `c1nc2c(c(NC3CCC3)n1)CCNCC2`: the cytotoxicity at 10 µM was -1.28%.

As to `Cn1cncc1CN1CCC2(CCCN2c2ncccn2)CC1`, the cytotoxicity at 10 µM turned out to be 9.37%.

`COCCN1CCN(S(C)(=O)=O)Cc2ccc(C)nc21`: the cytotoxicity at 10 µM is -5.06%.

Turning to `NC(=O)c1cccc(CNCC=Cc2ccccc2)c1`, the cytotoxicity at 10 µM came to 5.62%.

With `CN(CCCOc1ccccc1Cl)C(=O)CN1C[C@H]2CC[C@@H](CC1=O)N2`, the cytotoxicity at 10 µM is -11.9%.
